The target in assay [1] is T1, Mitogen-activated protein kinase kinase kinase 20 (Homo sapiens, UniProt Q9NYL2). Nature of the assay: Inhibition of N-terminal GST-tagged recombinant human full-length ZAK expressed in baculovirus infected Sf9 insect cells using MBP as substrate after 30 mins by ADP-Glo assay. The gist of the method: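 ZAK activity by ADP-Glo luminescence with MBP as substrate, ATP and serially diluted compound. Reaction started by adding ATP and run 30 min at room temperature. ADP-Glo reagent was added to stop it (40 min), then detection reagent for 30 min before reading luminescence. Curves fitted; each experiment repeated at least 3 times.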
T1 sequence (Q9NYL2 whole entry): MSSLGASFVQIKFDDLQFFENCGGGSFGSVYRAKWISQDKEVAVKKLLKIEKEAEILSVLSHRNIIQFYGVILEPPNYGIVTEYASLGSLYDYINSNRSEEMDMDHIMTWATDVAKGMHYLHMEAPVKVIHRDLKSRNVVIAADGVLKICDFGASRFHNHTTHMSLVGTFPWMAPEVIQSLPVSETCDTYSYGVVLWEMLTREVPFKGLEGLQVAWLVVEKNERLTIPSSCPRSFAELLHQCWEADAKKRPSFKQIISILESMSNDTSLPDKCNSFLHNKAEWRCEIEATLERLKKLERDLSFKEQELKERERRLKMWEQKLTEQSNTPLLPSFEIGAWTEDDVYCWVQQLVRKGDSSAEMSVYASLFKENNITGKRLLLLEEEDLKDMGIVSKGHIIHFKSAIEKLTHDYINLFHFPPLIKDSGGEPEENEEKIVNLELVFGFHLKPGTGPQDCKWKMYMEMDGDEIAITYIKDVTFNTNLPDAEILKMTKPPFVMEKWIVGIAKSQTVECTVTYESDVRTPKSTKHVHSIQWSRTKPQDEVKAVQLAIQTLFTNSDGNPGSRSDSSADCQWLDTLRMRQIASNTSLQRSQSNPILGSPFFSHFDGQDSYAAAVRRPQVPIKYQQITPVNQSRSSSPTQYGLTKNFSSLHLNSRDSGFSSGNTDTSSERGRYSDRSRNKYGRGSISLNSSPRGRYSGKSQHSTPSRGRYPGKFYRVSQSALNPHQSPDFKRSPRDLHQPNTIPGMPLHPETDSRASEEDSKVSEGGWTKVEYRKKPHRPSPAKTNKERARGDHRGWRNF

In assay [2] the target is Serine/threonine-protein kinase B-raf (Homo sapiens, UniProt P15056, V600E). Nature of the assay: Inhibition of recombinant human B-RAF V600E mutant using Ser/Thr3 as substrate after 1 hr by FRET-based Z'-Lyte assay.
Chain of Serine/threonine-protein kinase B-raf (Homo sapiens, UniProt P15056, V600E) (P15056 2-766 V600E limits assumed): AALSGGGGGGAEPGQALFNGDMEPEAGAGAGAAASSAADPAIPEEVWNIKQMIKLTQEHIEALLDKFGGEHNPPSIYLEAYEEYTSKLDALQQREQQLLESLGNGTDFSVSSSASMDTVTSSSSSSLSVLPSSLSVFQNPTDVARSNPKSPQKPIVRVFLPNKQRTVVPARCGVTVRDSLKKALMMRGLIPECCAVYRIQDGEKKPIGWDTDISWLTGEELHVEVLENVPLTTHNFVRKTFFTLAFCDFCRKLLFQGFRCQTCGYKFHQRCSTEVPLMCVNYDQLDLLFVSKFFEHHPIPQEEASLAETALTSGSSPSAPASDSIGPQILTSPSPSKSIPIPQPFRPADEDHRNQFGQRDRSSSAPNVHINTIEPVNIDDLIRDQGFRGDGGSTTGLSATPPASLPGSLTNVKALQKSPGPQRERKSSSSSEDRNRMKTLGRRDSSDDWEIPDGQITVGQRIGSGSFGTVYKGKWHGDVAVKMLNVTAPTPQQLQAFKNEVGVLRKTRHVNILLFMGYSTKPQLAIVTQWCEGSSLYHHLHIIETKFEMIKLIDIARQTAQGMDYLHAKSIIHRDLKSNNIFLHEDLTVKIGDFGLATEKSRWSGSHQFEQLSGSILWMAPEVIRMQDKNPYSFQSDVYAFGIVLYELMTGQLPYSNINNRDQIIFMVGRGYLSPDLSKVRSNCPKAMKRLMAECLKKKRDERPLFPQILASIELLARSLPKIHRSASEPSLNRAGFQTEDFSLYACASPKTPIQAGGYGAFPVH
The target in assay [3] is Serine/threonine-protein kinase B-raf (Homo sapiens, UniProt P15056). In words: Inhibition of wild type GST-tagged recombinant human full-length B-RAF expressed in baculovirus expression system using Ser/Thr3 as substrate after 1 hr by FRET-based Z'-Lyte assay. The gist of the method: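 Z'-Lyte FRET assay with Ser/Thr3 peptide in kinase buffer; the final reaction held 0.002 ng B-Raf for wild type. Incubated 1 h at room temperature, then 1 h development to cleave nonphosphorylated peptide, then stop reagent. Means of 3 independent experiments.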
Chain of Serine/threonine-protein kinase B-raf (Homo sapiens, UniProt P15056) (P15056 whole entry): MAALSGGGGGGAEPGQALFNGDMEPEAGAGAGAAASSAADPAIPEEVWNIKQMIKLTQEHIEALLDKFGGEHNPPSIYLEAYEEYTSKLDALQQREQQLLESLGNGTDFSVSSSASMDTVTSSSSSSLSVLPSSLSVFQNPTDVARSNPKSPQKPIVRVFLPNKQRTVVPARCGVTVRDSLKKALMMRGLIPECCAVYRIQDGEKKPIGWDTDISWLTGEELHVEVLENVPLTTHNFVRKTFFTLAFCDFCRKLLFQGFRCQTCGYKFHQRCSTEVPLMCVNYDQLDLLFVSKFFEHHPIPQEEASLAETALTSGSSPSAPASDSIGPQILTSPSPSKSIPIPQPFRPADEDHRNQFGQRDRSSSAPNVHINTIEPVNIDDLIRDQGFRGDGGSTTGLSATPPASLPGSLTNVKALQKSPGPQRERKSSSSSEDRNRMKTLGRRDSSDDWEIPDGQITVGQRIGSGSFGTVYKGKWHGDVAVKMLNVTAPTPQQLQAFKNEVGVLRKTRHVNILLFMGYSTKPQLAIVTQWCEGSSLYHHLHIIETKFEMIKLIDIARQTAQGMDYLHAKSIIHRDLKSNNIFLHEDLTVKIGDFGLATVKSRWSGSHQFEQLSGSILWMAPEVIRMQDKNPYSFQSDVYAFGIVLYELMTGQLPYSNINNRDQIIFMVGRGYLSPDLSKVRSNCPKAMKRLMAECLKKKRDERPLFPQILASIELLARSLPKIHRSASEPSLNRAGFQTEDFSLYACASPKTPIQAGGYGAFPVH

Assay [4] addresses T1, Mitogen-activated protein kinase kinase kinase 20.

We go through 15 compounds from ChEMBL document CHEMBL4052661, “Structure Based Design of N-(3-((1H-Pyrazolo[3,4-b]pyridin-5-yl)ethynyl)benzenesulfonamides as Selective Leucine-Zipper and Sterile-α Motif Kinase (ZAK) Inhibitors” (J Med Chem, 2017).

The structures appear in SMILES notation.

The IC50 is the point on the concentration scale where inhibition reaches its midpoint.

In the case of `O=S(=O)(Nc1ccc(F)c(C#Cc2cnc3[nH]ncc3c2)c1F)c1cccc(Cl)c1`, the IC50 in assay [1] was 5.1 nM; in assay [2] it was greater than 10000 nM; in assay [3], greater than 5000 nM.

`O=S(=O)(Nc1ccc(F)c(C#Cc2cnc3[nH]nc(OC4CCCC4)c3c2)c1F)c1cccc(Cl)c1`: the IC50 in assay [1] was 144 nM; in assay [2], greater than 10000 nM; in assay [3], greater than 10000 nM.

`Cn1ncc2cc(C#Cc3c(F)ccc(NS(=O)(=O)c4cccc(Cl)c4)c3F)cnc21`: the IC50 in assay [1] is greater than 30000 nM; in assay [2] it was greater than 10000 nM; in assay [3] it was greater than 10000 nM.

Turning to `COc1n[nH]c2ncc(C#Cc3c(F)ccc(NS(=O)(=O)c4ccccc4Cl)c3F)cc12`, the IC50 in assay [1] is 5.1 nM; in assay [2] it was greater than 1000 nM; in assay [3], greater than 1000 nM.

In the case of `COc1cccc(S(=O)(=O)Nc2ccc(F)c(C#Cc3cnc4[nH]nc(OC)c4c3)c2F)c1`, the results for the IC50 in assay [1], in assay [2] and in assay [3] were 7.5 nM, greater than 7000 nM and greater than 1000 nM, respectively.

For `O=S(=O)(Nc1ccc(F)c(C#Cc2ccc3[nH]ncc3c2)c1F)c1cccc(Cl)c1`, the figures for the IC50 in assay [1], in assay [2] and in assay [3] were 994 nM, greater than 10000 nM and greater than 10000 nM, respectively.

In the case of `COc1n[nH]c2ncc(C#Cc3c(F)ccc(NS(=O)(=O)c4cccc(Cl)c4)c3F)cc12`, the figures for the IC50 in assay [1], in assay [2] and in assay [3] were 4.2 nM, 902 nM and greater than 6000 nM, respectively.

Consider `O=S(=O)(Nc1ccc(F)c(C#Cc2cnc3[nH]ccc3c2)c1F)c1cccc(Cl)c1`, for which the IC50 in assay [1] is 22.6 nM; in assay [2] it was greater than 10000 nM; in assay [3], greater than 10000 nM.

`COc1n[nH]c2ncc(C#Cc3c(F)ccc(NS(=O)(=O)c4ccc(Cl)cc4)c3F)cc12`: the IC50 in assay [1] was 16.8 nM; in assay [2] it was greater than 10000 nM; in assay [3] it was greater than 1000 nM.

Regarding `COc1n[nH]c2ncc(C#Cc3c(F)ccc(NS(=O)(=O)c4cccc(Br)c4)c3F)cc12`, the IC50 is 5 nM in assay [1], greater than 1000 nM in assay [2] and greater than 1000 nM in assay [3].

Take `COc1n[nH]c2ncc(C#Cc3c(F)ccc(NS(=O)(=O)c4cccc(Cl)c4Cl)c3F)cc12`: the half-inhibitory concentration (IC50) in assay [1] is 9.6 nM; in assay [2], greater than 10000 nM; in assay [3] it was greater than 2000 nM.

With `COc1n[nH]c2ncc(C#Cc3c(F)ccc(NS(=O)(=O)c4ccccc4)c3F)cc12`, the IC50 in assay [1] is 19.2 nM; in assay [2], 169 nM; in assay [3], greater than 10000 nM.

For `COc1n[nH]c2ncc(C#Cc3c(F)ccc(NS(=O)(=O)c4cccc(C)c4)c3F)cc12`, the IC50 in assay [1] is 12.1 nM; in assay [2], greater than 10000 nM; in assay [3], greater than 10000 nM.

In the case of `CC(C)Oc1n[nH]c2ncc(C#Cc3c(F)ccc(NS(=O)(=O)c4cccc(Cl)c4)c3F)cc12`, the figures for the IC50 in assay [1], in assay [2] and in assay [3] were 42.7 nM, greater than 2000 nM and greater than 10000 nM, respectively.

Turning to `CCCS(=O)(=O)Nc1ccc(F)c(C(=O)c2c[nH]c3ncc(-c4ccc(Cl)cc4)cc23)c1F` [VEMURAFENIB], the IC50 in assay [1] turned out to be 31.4 nM; in assay [4] it was 23 nM.
